Sampled rows, rich in hits. Any-hit rate of the full collection: about 2.6%.
SENP7 block: inhibitors of human SENP7 protease. recombinant SENP7, Z-RLRGG-aminoluciferin luminescence, 40 min. Q9BQF6. inhibition, % at 5 µM. 330,000 compounds, 1.5% hits. AID 434973;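 active means inhibition above about 50% at the single test dose, limit read from the data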
Platelet DG rel: modulates dense granule release in human platelets; human platelet-rich plasma, SFLLRN dense granule ATP release, luminescence; inhibition, %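 (compounds screened at 7.5 µM in platelet-rich plasma)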; 300,000 compounds, 0.22% hits; AID 1663;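 active means mean replicate score, as percent of positive control, at or above 50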
SENP8 block-1: SENP8 (human) protease inhibition. Q96LD8. recombinant SENP8, Nedd8 substrate fluorescence. inhibition, % at 20 µM. 360,000 compounds, 0.64% hits. AID 602440; in the data active means inhibition mostly above about 40%, no sharp cut-off; inactive means mostly below about 27%
SENP6 block: inhibitors of human SENP6 protease | Recombinant SENP6 catalytic domain, aminoluciferin luminescence | inhibition, % at 10 µM | 330,000 compounds, 1.8% hits | AID 2599;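 active means inhibition above about 50% at the single tested dose, limit read from the data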
Target sequence (Q9GZR1 628-1112 limits assumed): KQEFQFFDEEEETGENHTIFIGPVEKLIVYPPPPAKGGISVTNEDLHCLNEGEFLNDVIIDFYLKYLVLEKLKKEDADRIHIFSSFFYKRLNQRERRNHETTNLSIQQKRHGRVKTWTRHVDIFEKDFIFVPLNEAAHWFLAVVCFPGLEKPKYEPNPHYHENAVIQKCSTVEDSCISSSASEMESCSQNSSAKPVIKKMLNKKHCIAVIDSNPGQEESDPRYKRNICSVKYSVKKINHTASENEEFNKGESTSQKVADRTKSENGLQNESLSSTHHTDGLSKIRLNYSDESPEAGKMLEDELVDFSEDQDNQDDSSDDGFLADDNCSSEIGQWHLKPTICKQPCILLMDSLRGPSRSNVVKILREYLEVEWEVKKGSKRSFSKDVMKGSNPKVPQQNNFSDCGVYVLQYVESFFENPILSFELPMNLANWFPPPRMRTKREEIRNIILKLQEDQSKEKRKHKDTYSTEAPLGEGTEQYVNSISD
SENP1 inh: blocks the human SENP1 SUMO protease catalytic domain; recombinant SENP1 catalytic domain, CyPet-SUMO1-YPet FRET cleavage; AID 624204; 360,000 compounds, 0.21% hits; Q9P0U3; inhibition, % at 10 µM;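 active means inhibition at least 30% at 10 µM, raw YFP signal under a set limit, fluorescence ratio 0.5 to 1.5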
Target sequence (Q9P0U3 419-644 limits assumed): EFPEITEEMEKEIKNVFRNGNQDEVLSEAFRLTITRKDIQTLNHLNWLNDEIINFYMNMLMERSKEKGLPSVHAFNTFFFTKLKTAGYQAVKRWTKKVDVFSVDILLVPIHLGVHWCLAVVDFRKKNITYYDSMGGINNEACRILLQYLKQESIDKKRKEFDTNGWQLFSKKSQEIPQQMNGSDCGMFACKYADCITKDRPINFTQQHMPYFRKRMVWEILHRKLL
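Assay system – human recombinant His6-tagged SENP1 catalytic domain enzyme · Input – SENP1 enzyme, 20 pM final · Buffer or medium – Tris pH 8 buffer plus EDTA, NaCl, BME, BSA, NP40, catalase · Schedule – 50 min reaction at room temperature · Technique – FRET read of cyan and yellow fluorescence · Control set – no-enzyme wells low, DMSO-plus-enzyme wells high control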
SENP8 block-2: blocks the human protease SENP8; inhibition, % at 10 µM; Q96LD8; purified SENP8, Z-RLRGG-aminoluciferin cleavage, luminescence; AID 2540; 330,000 compounds, 1.2% hits; in the data active means inhibition above about 50%
SENP8 conf: confirmation of human SENP8 protease inhibitors; inhibition, % at 12.5 µM; AID 488912; shares compounds with SENP7 block; Recombinant SENP8, Z-RLRGG-aminoluciferin luminescence, 60 min; 6,200 compounds, 40% hits;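 active means mean inhibition across replicates above about 50%, limit read from the data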
SENP6 confirm: confirmation of human SENP6 protease inhibitors | shares compounds with SENP7 block | recombinant SENP6, Z-RLRGG-aminoluciferin luminescence | inhibition, % at 12.5 µM | 6,200 compounds, 58% hits | AID 488915
SENP7 confirm: confirmation of human SENP7 protease inhibitors | shares compounds with SENP7 block | recombinant SENP7, Z-RLRGG-aminoluciferin luminescence, 40 min | inhibition, % at 12.5 µM | 6,200 compounds, 69% hits | AID 488917
Casp3 select: caspase-3 inhibition (SENP selectivity assay) | purified caspase-3, Z-DEVD-aminoluciferin luminescence, 60 min | 6,200 compounds, 60% hits | AID 488918 | inhibition, % at 12.5 µM | shares compounds with SENP7 block;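 active means mean inhibition above about 50%, limit read from the data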
Luc interf: luminescence interference (SENP counter-screen); 6,200 compounds, 39% hits; inhibition, % at 12.5 µM; AID 488919; shares compounds with SENP7 block; Pre-incubated SENP8/Z-RLRGG-aminoluciferin, luciferase luminescence interference;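 active means mean inhibition above about 50% when retested at one dose, limit read from the data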
Hits are given with their value; – = inactive; · = no result given.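 How the source made its calls, unless noted: active means mean inhibition above about 50% in the one-dose retest (limit read from the data); inactive means the rest.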

SMILES	SENP7 block	Platelet DG rel	SENP8 block-1	SENP6 block	SENP1 inh	SENP8 block-2	SENP8 conf	SENP6 confirm	SENP7 confirm	Casp3 select	Luc interf
COc1ccc(-c2nc3ccccc3c(=O)o2)cc1	89.5	–	–	81.2	–	–	62.8	–	74.9	53.9	–
C1CN(P2(N3CC3)=NP(N3CC3)(N3CC3)=NP(N3CC3)(N3CC3)=N2)CCO1 (stereo unspecified)	·	·	–	·	–	·	·	·	·	·	·
Cc1nc2ccccn2c1P(=S)(c1ccccc1)c1ccccc1	·	·	–	·	–	·	·	·	·	·	·
COc1cc2c(cc1OC)-c1c(OC)c(OC)cc3c1C(C2)N(C)CC3 (stereo unspecified)	55.3	–	–	82.3	–	57.9	–	73.1	–	–	–
COC(=O)c1nc(-c2ccc3c(n2)C(=O)C(N)=C(OC)C3=O)c(N)c(-c2ccc(OC)c(OC)c2O)c1C	–	–	48.7	75.6	–	80.8	–	–	–	–	–
COc1ccc(-c2cc(=Nc3ccccc3)c3cc(C)ccc3o2)cc1	68.4	–	–	68.5	–	–	–	–	–	–	–
Nc1ccccc1C(=O)OCCc1ccccc1	75.3	·	–	76.1	–	72.5	69.2	75.0	91.5	60.3	67.3
COC12c3ccccc3-c3ccccc3C1C(C(=O)O)C2C(=O)O (stereo unspecified)	·	·	–	·	–	·	·	·	·	·	·
CCCNC(=O)c1c(N)n(CC2CCCO2)c2nc3ccccc3nc12 (stereo unspecified)	79.1	–	–	94.4	–	93.6	–	56.1	–	–	–
CC(C)C[C@@H]1COc2cc(N3CCN(C)CC3)ccc2S(=O)(=O)N1	·	·	–	·	–	·	·	·	·	·	·
O=c1[nH]c2ccccc2n1C1CCN(C(CCc2ccccc2)c2nnnn2-c2ccc3c(c2)OCCO3)CC1 (stereo unspecified)	·	·	–	·	–	·	·	·	·	·	·
CC(C)OCCCNC(=O)c1c(N)n(CC2CCCO2)c2nc3ccccc3nc12 (stereo unspecified)	66.0	–	–	94.3	–	91.7	–	–	–	–	–
C[C@@H]1CN([C@@H](C)CO)C(=O)CCCn2cc(nn2)CO[C@H]1CN(C)C(=O)Oc1ccc2ccccc2c1	·	·	–	·	–	·	·	·	·	·	·
CCN(CC)C(=O)c1ccc(NC(=O)c2cccc(F)c2)cc1	64.7	–	–	61.5	–	–	56.9	53.7	83.3	82.1	53.0
COc1cc(C(c2c(C)[nH]n(-c3ccccc3)c2=O)c2c(C)[nH]n(-c3ccccc3)c2=O)cc(OC)c1OC	64.4	–	80.5	58.5	–	–	–	–	–	–	–
CN(C)C(=O)Oc1ccc(-c2cn3cc(Cl)ccc3n2)cc1	94.0	–	–	–	–	90.5	–	93.3	101.7	97.1	–
COc1ccc2c(c1)CC1(CN2C)C(=O)NC(=O)N(CCc2ccccc2)C1=O (stereo unspecified)	–	–	–	–	–	–	·	·	·	·	·
CCOP(=O)(CCP(=O)(OCC)OCC)OCC.C[CH2][Sn]([Cl])([Cl])[CH2]C	·	·	–	·	–	·	·	·	·	·	·
CN1C(=O)/C(=C\c2ccc(N3CCCCCC3)cc2)C(=O)NC1=S	–	–	–	–	–	–	·	·	·	·	·
Fc1cccc(F)c1-c1nc(-c2ccc(Cl)cc2)no1	61.2	–	–	71.2	–	65.0	–	65.9	63.4	–	–
COc1cc2c(cc1OC)-c1c3c(cc4c1[C@@H](C2)N(C)CC4)OCO3	–	–	–	77.6	–	–	–	–	–	–	–
CCC(c1nnnn1-c1ccc2c(c1)OCCO2)N1CCC2(CC1)C(=O)NCN2c1ccccc1 (stereo unspecified)	·	·	–	·	–	·	·	·	·	·	·
CCCCn1c(NC(=O)c2ccco2)c(C(=O)OCC)c2nc3ccccc3nc21	–	–	–	83.8	–	62.2	75.3	89.1	71.1	–	–
O=C1NC(=O)C2(CCN(c3ccccc3)CC2)C(=O)N1	·	·	–	·	–	·	·	·	·	·	·
CCC(=O)c1ccc(OC)c(OC)c1	–	–	–	–	–	–	·	·	·	·	·
SMILES	SENP7 block	Platelet DG rel	SENP8 block-1	SENP6 block	SENP1 inh	SENP8 block-2	SENP8 conf	SENP6 confirm	SENP7 confirm	Casp3 select	Luc interf
COc1ccc(C(=O)N2CCC3(CC2)OCCO3)cc1	–	–	–	–	–	–	·	·	·	·	·
O=[N+]([O-])c1ccc(N2CCNCC2)c2ncccc12	·	–	·	·	·	·	·	·	·	·	·
O=c1[nH]c(=S)[nH]c(O)c1N=Nc1ccc(SC(F)F)cc1	83.2	–	–	100.2	–	90.7	81.3	94.6	89.4	94.6	61.8
CC(=NNC(=S)N1CC2CCC(CC2)C1)c1nccs1	·	·	–	·	–	·	·	·	·	·	·
C[C@H]1CN([C@@H](C)CO)C(=O)CCCn2nncc2CO[C@H]1CN(C)C(=O)Oc1ccc2ccccc2c1	·	·	–	·	–	·	·	·	·	·	·
CC12CC(=O)C3C(CCC4CC(=O)C=CC43C)C1CCC2=O (stereo unspecified)	·	·	–	·	–	·	·	·	·	·	·
CC(C)C[C@H]1C(=O)N2CCCC2[C@]2(O)O[C@](NC(=O)[C@@H]3C=C4c5cccc6[nH]cc(c56)CC4N(C)C3)(C(C)C)C(=O)N12 (stereo partly specified)	–	–	–	54.2	–	–	–	–	–	–	–
O=C(Nc1ccc(Cl)cc1)Nc1nccs1	52.1	–	–	68.0	–	–	50.5	50.5	76.7	–	–
O=C1NCN(c2ccccc2)C12CCN(C(c1ccnc3ccccc13)c1nnnn1-c1ccc3c(c1)OCCO3)CC2 (stereo unspecified)	·	·	–	·	–	·	·	·	·	·	·
O=C(c1ccc2nc(-c3ccco3)c(-c3ccco3)nc2c1)N1CCC2(CC1)OCCO2	–	·	–	81.9	–	–	–	–	–	–	–
CN(C)C(=O)Oc1cccc(-c2cn3cc(Cl)ccc3n2)c1	–	–	–	–	–	–	·	·	·	·	·
CC(C)[C@H]1C(=O)N2CCC[C@H]2[C@]2(O)O[C@](NC(=O)[C@@H]3C=C4c5cccc6[nH]cc(c56)C[C@H]4N(C)C3)(C(C)C)C(=O)N12	–	·	–	52.2	–	–	–	–	–	–	–
CCCCn1c(NS(=O)(=O)c2ccc(C)cc2)c(C(=O)OCC)c2nc3ccccc3nc21	–	–	–	92.8	–	62.1	–	–	–	–	–

Screens deposited in PubChem by several laboratories.
